# Assay results from ChEMBL document CHEMBL1156498, “4-Hydroxynonenal, an endogenous aldehyde, causes pain and neurogenic inflammation through activation of the irritant receptor TRPA1” (Proc Natl Acad Sci U S A, 2007).
# Active and inactive are the calls of the source. The calls are words filed in the database; no cut-off is given here.
# How the values were obtained:
# [1] = species on record: Mus musculus; experiment: Inhibition of capsaicin-induction of paw lifting in Swiss mouse; format: functional, organism-based
# Procedure, shortened: (§1)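 Mouse nocifensive test: intraplantar capsaicin (0.1 nmol/20 μl, in 4% DMSO) or HNE (120 nmol/20 μl, in saline), with camphor, gentamycin or capsazepine co-injected intraplantar. Licking/lifting time recorded for 5 min; vehicle controls. Mean ± SEM; ANOVA with Bonferroni.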
# [2] = biological target: Transient receptor potential cation channel subfamily A member 1 (Rattus norvegicus) (UniProt Q6RI86); experiment: Activity at TRPA1 channel in rat dorsal root ganglion neurons assessed as attenuation of capsaicin-induced intracellular calcium; format: tissue-based
# Sequence of Transient receptor potential cation channel subfamily A member 1 (Rattus norvegicus) (Q6RI86 whole entry): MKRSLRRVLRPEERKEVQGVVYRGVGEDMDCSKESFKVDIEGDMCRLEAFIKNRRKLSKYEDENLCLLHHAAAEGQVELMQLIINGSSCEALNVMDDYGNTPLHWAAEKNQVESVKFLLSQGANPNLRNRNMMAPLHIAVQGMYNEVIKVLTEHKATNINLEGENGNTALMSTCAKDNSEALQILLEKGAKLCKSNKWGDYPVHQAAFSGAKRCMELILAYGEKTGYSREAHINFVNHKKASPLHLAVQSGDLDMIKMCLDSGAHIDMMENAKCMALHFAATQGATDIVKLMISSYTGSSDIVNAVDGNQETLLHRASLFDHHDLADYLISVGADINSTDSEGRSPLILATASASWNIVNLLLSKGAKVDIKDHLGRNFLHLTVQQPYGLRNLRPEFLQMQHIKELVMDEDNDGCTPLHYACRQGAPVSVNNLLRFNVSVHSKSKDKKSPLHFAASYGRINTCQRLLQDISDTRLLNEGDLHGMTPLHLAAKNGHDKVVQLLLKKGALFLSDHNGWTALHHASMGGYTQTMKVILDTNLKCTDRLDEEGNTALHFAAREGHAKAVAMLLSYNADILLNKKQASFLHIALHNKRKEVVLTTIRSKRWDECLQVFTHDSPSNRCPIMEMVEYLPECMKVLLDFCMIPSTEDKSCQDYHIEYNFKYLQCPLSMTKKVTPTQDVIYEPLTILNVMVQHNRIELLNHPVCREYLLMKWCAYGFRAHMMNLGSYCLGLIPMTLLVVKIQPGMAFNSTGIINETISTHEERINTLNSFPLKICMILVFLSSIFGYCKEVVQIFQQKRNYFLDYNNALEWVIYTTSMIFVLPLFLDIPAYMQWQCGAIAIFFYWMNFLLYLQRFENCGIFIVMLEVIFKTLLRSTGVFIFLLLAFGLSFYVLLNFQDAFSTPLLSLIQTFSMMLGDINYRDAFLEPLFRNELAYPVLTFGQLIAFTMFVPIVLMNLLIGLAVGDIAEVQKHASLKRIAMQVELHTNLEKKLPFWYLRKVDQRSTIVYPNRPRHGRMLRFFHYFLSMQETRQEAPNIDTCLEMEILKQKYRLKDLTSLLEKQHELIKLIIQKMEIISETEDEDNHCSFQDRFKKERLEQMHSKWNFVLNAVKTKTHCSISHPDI
# Procedure, shortened: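 Cultured rat DRG neurons, Fura2/AM calcium imaging. Capsaicin (0.1 μM)-evoked [Ca2+]i responses measured in the presence of TRPA1 antagonists.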
# [3] = species on record: Mus musculus; experiment: Attenuation of capsaicin-induction of paw lifting in Swiss mouse; format: functional, organism-based; procedure, shortened: as §1
# [4] = species on record: Rattus norvegicus; experiment: Reduction of capsaocin-induction of allodynia in rat
# [5] = test system: Mus musculus; experiment: Induction of paw licking in intraplantarly dosed Swiss mouse at 120 nmol/paw; format: functional, organism-based
# Procedure, shortened: (§2)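 Male Swiss mice injected intraplantar with HNE 120 nmol in 20 μl 0.9% saline. Time spent licking and lifting the injected paw recorded for 5 min immediately after injection; vehicle controls.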
# [6] = species on record: Rattus norvegicus; experiment: Reversal of induction of allodynia in rat in presence of capsazepine
# [7] = biological target: T1, Transient receptor potential cation channel subfamily A member 1 (Rattus norvegicus, UniProt Q6RI86); experiment: Agonist activity at rat TRPA1 channel expressed in tetracycline induced HEK293 cells assessed as increase in intracellular calcium; format: functional, cell-based
# T1 sequence (Q6RI86 whole entry): as above
# Procedure, shortened: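 Stable HEK293 FLPTREX line carrying HA-tagged rat TRPA1 under a tetracycline-inducible promoter. Expression induced with 0.1 μg/ml tetracycline 16 h before the assay. Fura2/AM [Ca2+]i read on a multiwell fluorescence plate reader, 30,000 cells per well, 10–100 μM, n = 4 wells per concentration, EC50 derived.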
# [8] = biological target: Transient receptor potential cation channel subfamily A member 1 (Rattus norvegicus) (UniProt Q6RI86); experiment: Reversal of activation of TRPA1 channel in rat dorsal root ganglion neurons at 100 uM by calcium imaging in presence of camphor; format: tissue-based
# Procedure, shortened: (§3)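 Cultured rat DRG neurons, Fura2/AM ratiometric calcium imaging. HNE 100 μM-evoked [Ca2+]i rise measured with ruthenium red (1 μM), (+) camphor (1 mM), gentamycin (100 μM) or capsazepine (10 μM), each versus vehicle. n ≥ 22 cells; mean ± SEM; Bonferroni test.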
# [9] = test system: Spinal cord; experiment: Induction of neurogenic inflammation in rat dorsal spinal cord assessed as CGRP peptide release for 20 mins; format: functional, tissue-based
# Procedure, shortened: (§4)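 Rat lumbar dorsal spinal cord or esophagus slices (≈0.4 mm), stabilized 60 min in Krebs' solution at 37°C. Agonist superfused 20 min (HNE 50 or 100 μM). Fractions collected every 10 min into ethanoic acid (final 2 N), freeze-dried, and assayed for SP- or CGRP-like immunoreactivity (fmol/g/20 min). Controls: capsaicin desensitization (10 μM, 20 min) or 2 mM EGTA. n ≥ 4 slices; mean ± SEM.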
# [10] = test system: Mus musculus; experiment: Induction of paw lifting in TRPA1-deficient intraplantarly dosed Swiss mouse at 120 nmol/paw; format: functional, organism-based
# Procedure, shortened: (§5)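 Male TRPA1-deficient mice and wild-type littermates (about 30 g) injected intraplantar with HNE 120 nmol in 20 μl 0.9% saline. Total licking/lifting time recorded for 5 min, scored blind to genotype. n = 6 per group; single-factor ANOVA.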
# [11] = biological target: Transient receptor potential cation channel subfamily A member 1 (Rattus norvegicus) (UniProt Q6RI86); experiment: Agonist activity at rat TRPA1 channel expressed in HEK293 cells assessed as increase in intracellular calcium; format: functional, cell-based
# Procedure, shortened: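 Stable Flp-In HEK293 line expressing C-terminally HA11-tagged rat TRPA1 under a tetracycline-inducible promoter, induced with 0.1 μg/ml tetracycline 16 h before testing. Uninduced and vector-control cells also tested. Fura2/AM [Ca2+]i read in a fluorescence plate reader, 30,000 cells per well, n = 4 wells per concentration. Concentration–response used to derive EC50.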
# [12] = species on record: Mus musculus; experiment: Induction of paw lifting in Swiss mouse; format: functional, organism-based
# Procedure, shortened: (§6)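 Male Swiss mice injected intraplantar with HNE at 15–240 nmol in 20 μl saline, then placed in a chamber. Total time licking and lifting the injected paw recorded for 5 min.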
# [13] = test system: Esophagus; experiment: Induction of neurogenic inflammation in rat esophagus assessed as substance P release for 20 mins; format: functional, tissue-based; procedure, shortened: as §4
# [14] = biological target: Transient receptor potential cation channel subfamily A member 1 (Rattus norvegicus) (UniProt Q6RI86); experiment: Reversal of activation of TRPA1 channel in rat dorsal root ganglion neurons at 100 uM by calcium imaging in presence of capsazepine; format: tissue-based; procedure, shortened: as §3
# [15] = species on record: Rattus norvegicus; experiment: Reversal of induction of allodynia in rat in presence of camphor
# [16] = biological target: Transient receptor potential cation channel subfamily A member 1 (Homo sapiens) (UniProt O75762); experiment: Agonist activity at human TRPA1 channel expressed in xenopus oocytes assessed as membrane currents by two electrode voltage-clamp technique; format: functional, cell-based; settings: Oocyte
# Sequence of Transient receptor potential cation channel subfamily A member 1 (Homo sapiens) (O75762 whole entry): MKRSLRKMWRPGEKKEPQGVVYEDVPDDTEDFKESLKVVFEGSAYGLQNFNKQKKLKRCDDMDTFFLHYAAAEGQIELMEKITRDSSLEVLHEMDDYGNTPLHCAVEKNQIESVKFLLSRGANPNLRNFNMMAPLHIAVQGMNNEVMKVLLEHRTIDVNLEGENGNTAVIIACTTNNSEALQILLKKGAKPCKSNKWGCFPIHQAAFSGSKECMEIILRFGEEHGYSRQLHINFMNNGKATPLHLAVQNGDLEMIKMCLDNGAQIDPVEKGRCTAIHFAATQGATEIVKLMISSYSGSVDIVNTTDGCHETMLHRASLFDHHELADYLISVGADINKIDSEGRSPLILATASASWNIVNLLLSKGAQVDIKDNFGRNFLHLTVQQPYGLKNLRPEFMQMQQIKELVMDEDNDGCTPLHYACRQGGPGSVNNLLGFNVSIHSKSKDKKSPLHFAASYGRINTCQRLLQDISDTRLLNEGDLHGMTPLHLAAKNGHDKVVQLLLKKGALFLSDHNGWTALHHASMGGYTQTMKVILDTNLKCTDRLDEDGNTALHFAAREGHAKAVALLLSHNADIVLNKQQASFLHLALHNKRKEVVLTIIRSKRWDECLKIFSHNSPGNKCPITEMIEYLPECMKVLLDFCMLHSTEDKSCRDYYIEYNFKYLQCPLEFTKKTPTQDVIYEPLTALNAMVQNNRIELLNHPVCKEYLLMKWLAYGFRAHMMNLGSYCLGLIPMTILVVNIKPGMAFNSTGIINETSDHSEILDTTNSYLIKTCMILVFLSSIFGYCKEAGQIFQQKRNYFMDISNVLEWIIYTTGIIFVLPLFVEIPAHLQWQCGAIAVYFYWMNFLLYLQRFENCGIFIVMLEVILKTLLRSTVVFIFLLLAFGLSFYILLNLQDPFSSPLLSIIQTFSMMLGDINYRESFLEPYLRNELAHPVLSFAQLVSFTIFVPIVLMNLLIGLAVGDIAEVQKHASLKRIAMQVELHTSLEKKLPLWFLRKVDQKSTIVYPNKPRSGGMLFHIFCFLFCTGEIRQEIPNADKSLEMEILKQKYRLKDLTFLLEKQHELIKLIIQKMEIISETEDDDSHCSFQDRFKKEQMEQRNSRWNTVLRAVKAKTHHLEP
# Procedure, shortened: (§7)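 Two-electrode voltage clamp at +70 mV holding potential on Xenopus oocytes expressing human TRPA1, with voltage ramps for current–voltage relationships. Agonist challenge followed by ruthenium red (10 μM) block; 2-aminoethyl diphenylborinate (200 μM) used as reference agonist.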
# [17] = biological target: Transient receptor potential cation channel subfamily A member 1 (Rattus norvegicus) (UniProt Q6RI86); experiment: Activation of TRPA1 channel in rat dorsal root ganglion neurons assessed as increase in intracellular calcium level at 300 uM; format: tissue-based
# Procedure, shortened: (§8)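 Cultured rat dorsal root ganglion neurons loaded with Fura2/AM. HNE bath-applied across 30–500 μM. Ratiometric calcium imaging of the rise in [Ca2+]i, with capsaicin response recorded. Dose–response curve built from n ≥ 22 cells; mean ± SEM.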
# [18] = biological target: Transient receptor potential cation channel subfamily A member 1 (Rattus norvegicus) (UniProt Q6RI86); experiment: Reversal of activation of TRPA1 channel in rat dorsal root ganglion neurons at 100 uM by calcium imaging in presence of gentamycin; format: tissue-based; procedure, shortened: as §3
# [19] = test system: Mus musculus; experiment: Induction of paw lifting in intraplantarly dosed Swiss mouse at 120 nmol/paw; format: functional, organism-based; procedure, shortened: as §2
# [20] = biological target: Transient receptor potential cation channel subfamily A member 1 (Homo sapiens) (UniProt O75762); experiment: Reversal of activation of human TRPA1 channel expressed in xenopus oocytes by two electrode voltage-clamp technique in presence of ruthenium red; format: cell-based; settings: Oocyte; procedure, shortened: as §7
# [21] = species on record: Mus musculus; experiment: Induction of paw licking in Swiss mouse; format: functional, organism-based; procedure, shortened: as §6
# [22] = test system: Mus musculus; experiment: Induction of paw licking in intraplantarly dosed TRPA1-deficient Swiss mouse at 120 nmol/paw; format: functional, organism-based; procedure, shortened: as §5
# [23] = species on record: Mus musculus; experiment: Reversal of induction of paw lifting in Swiss mouse at 15 to 240 nmol/paw in presence gentamycin; format: functional, organism-based; procedure, shortened: as §1
# [24] = test system: Esophagus; experiment: Induction of neurogenic inflammation in rat esophagus assessed as CGRP peptide release for 20 mins; format: functional, tissue-based; procedure, shortened: as §4
# [25] = species on record: Rattus norvegicus; experiment: Reversal of induction of allodynia in rat in presence of gentamycin
# [26] = biological target: T1, Transient receptor potential cation channel subfamily A member 1; experiment: Activation of TRPA1 channel in rat dorsal root ganglion neurons assessed as increase in intracellular calcium level; format: tissue-based
# Procedure, shortened: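 Rat DRG neurons in culture, loaded with Fura2/AM and read by ratiometric calcium imaging. Agonist applied in the bath at 30–500 μM, with a concentration-response used to derive the EC50. n ≥ 22 cells.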
# [27] = test system: Spinal cord; experiment: Induction of neurogenic inflammation in rat dorsal spinal cord assessed as substance P release for 20 mins; format: functional, tissue-based; procedure, shortened: as §4
# [28] = species on record: Rattus norvegicus; experiment: Induction of allodynia in rat
# [29] = biological target: Transient receptor potential cation channel subfamily A member 1 (Rattus norvegicus) (UniProt Q6RI86); experiment: Activation of TRPA1 channel in rat dorsal root ganglion neurons assessed as increase in intracellular calcium level at 50 uM; format: tissue-based; procedure, shortened: as §8
# [30] = biological target: Transient receptor potential cation channel subfamily A member 1 (Rattus norvegicus) (UniProt Q6RI86); experiment: Reversal of activation of TRPA1 channel in rat dorsal root ganglion neurons at 100 uM by calcium imaging in presence of ruthenium red; format: tissue-based; procedure, shortened: as §3
# [31] = test system: Rattus norvegicus; experiment: Increase in plasma extravasation in intraplantar dosed rat hind paw; format: functional, organism-based
# Procedure, shortened: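 Male Sprague–Dawley rats (250 g) given Evans Blue (30 mg/kg) into the tail vein 1 min before intraplantar HNE (60–150 nmol in 30 μl) or vehicle. Killed by exsanguination at 30 min; paw skin dye extracted in formamide 48 h at room temperature in the dark and read at 620 nm, expressed as ng/g wet tissue. SR140333 (1.6 μmol/kg i.v.) given 15 min before. n ≥ 4.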
# [32] = test system: Spinal cord; experiment: Induction of neurogenic inflammation in capsaicin desensitized rat dorsal spinal cord assessed as substance P release per 20 mins at 10 uM; format: functional
# Procedure, shortened: (§9)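 Rat lumbar dorsal spinal cord or esophagus slices (~0.4 mm), superfused in Krebs' solution at 37°C after 60 min stabilization. Tissue desensitized beforehand with 10 μM capsaicin for 20 min. Fractions collected at 10-min intervals into ethanoic acid (final 2 N), freeze-dried, and assayed for SP or CGRP immunoreactivity. Results in fmol/g/20 min, at least four experiments.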
# [33] = test system: Spinal cord; experiment: Induction of neurogenic inflammation in rat dorsal spinal cord assessed as CGRP peptide release per 20 mins at 10 uM; format: functional
# Procedure, shortened: (§10)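 Rat lumbar dorsal spinal cord or esophagus slices (~0.4 mm), stabilized 60 min in Krebs' solution at 37°C, then superfused. Fractions collected at 10-min intervals into ethanoic acid (final 2 N), freeze-dried, reconstituted, and assayed for SP or CGRP immunoreactivity. Results in fmol/g/20 min, at least four experiments.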
# [34] = test system: Spinal cord; experiment: Induction of neurogenic inflammation in rat dorsal spinal cord assessed as substance P release per 20 mins at 10 uM; format: functional; procedure, shortened: as §10
# [35] = test system: Esophagus; experiment: Induction of neurogenic inflammation in rat esophagus assessed as substance P release per 20 mins at 50 uM; format: functional; procedure, shortened: as §10
# [36] = test system: Esophagus; experiment: Induction of neurogenic inflammation in capsaicin desensitized rat esophagus assessed as substance P release per 20 mins at 50 uM; format: functional; procedure, shortened: as §9
# [37] = test system: Spinal cord; experiment: Induction of neurogenic inflammation in capsaicin desensitized rat dorsal spinal cord assessed as CGRP peptide release per 20 mins at 10 uM; format: functional; procedure, shortened: as §9
# [38] = test system: Spinal cord; experiment: Induction of neurogenic inflammation in rat dorsal spinal cord assessed as CGRP release per 20 mins at 10 uM in calcium free medium; format: functional
# Procedure, shortened: (§11)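 Rat dorsal spinal cord or esophagus slices superfused in Krebs' solution at 37°C, with extracellular Ca2+ chelated by 2 mM EGTA added to the bath. Fractions collected every 10 min into ethanoic acid (final 2 N), freeze-dried, and assayed for SP or CGRP immunoreactivity. Results in fmol/g/20 min, at least four experiments.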
# [39] = test system: Esophagus; experiment: Induction of neurogenic inflammation in capsaicin desensitized rat esophagus assessed as CGRP release per 20 mins at 50 uM; format: functional; procedure, shortened: as §9
# [40] = test system: Esophagus; experiment: Induction of neurogenic inflammation in rat esophagus assessed as CGRP release per 20 mins at 50 uM; format: functional; procedure, shortened: as §10
# [41] = test system: Spinal cord; experiment: Induction of neurogenic inflammation in rat dorsal spinal cord assessed as substance P release per 20 mins at 10 uM in calcium free medium; format: functional; procedure, shortened: as §11
# [42] = test system: Esophagus; experiment: Induction of neurogenic inflammation in rat esophagus assessed as substance P release per 20 mins at 50 uM in calcium free medium; format: functional; procedure, shortened: as §11
# [43] = test system: Esophagus; experiment: Induction of neurogenic inflammation in rat esophagus assessed as CGRP release per 20 mins at 50 uM in calcium free medium; format: functional; procedure, shortened: as §11
smiles,measurement,setting,value
CC12CCC(CC1=O)C2(C)C (stereo not drawn),Activity,[1],Active
Oc1cc2c(cc1O)CN(C(=S)NCCc1ccc(Cl)cc1)CCC2,Activity,[2],Active
same,Activity,[3],Active
same,Activity,[4],Active
CCCCCC(O)/C=C/C=O (stereo not drawn) [4-HYDROXYNON-2-ENAL],Activity,[5],Active
same,Activity,[6],Active
same,EC50,[7],27 µM
same,Activity,[8],inactive
same,Activity,[9],Active
same,Activity,[10],inactive
same,Activity,[11],inactive
same,Activity,[12],Dose-dependent effect
same,Activity,[13],Active
same,Activity,[14],Active
same,Activity,[15],inactive
same,Activity,[16],Active
same,Activity,[17],Active
same,Activity,[18],inactive
same,Activity,[19],Active
same,Activity,[20],Active
same,Activity,[21],Dose-dependent effect
same,Activity,[22],inactive
same,Activity,[23],inactive
same,Activity,[24],Active
same,Activity,[25],inactive
same,EC50,[26],77 µM
same,Activity,[27],Active
same,Activity,[28],Dose-dependent effect
same,Activity,[29],Active
same,Activity,[30],inactive
same,Activity,[31],Dose-dependent effect
O=C/C=C/c1ccccc1 [CINNAMALDEHYDE],Activity,[32],23.7 fmol/g
same,Activity,[33],720.4 fmol/g
same,Activity,[34],160.5 fmol/g
same,Activity,[35],31.5 fmol/g
same,Activity,[36],5.8 fmol/g
same,Activity,[37],63.8 fmol/g
same,Activity,[38],118.5 fmol/g
same,Activity,[39],17.8 fmol/g
same,Activity,[40],93.2 fmol/g
same,Activity,[41],34.5 fmol/g
same,Activity,[42],6.3 fmol/g
same,Activity,[43],19.2 fmol/g
